{
  "source": "paper PMC11839910",
  "about": "(Nature Communications, 2025)",
  "key": {"SOD1^G93A [1]": {"biological_target": "T1, SOD1^G93A (Homo sapiens, UniProt P00441, G94A)", "T1 sequence (P00441 2-154 G94A limits assumed)": "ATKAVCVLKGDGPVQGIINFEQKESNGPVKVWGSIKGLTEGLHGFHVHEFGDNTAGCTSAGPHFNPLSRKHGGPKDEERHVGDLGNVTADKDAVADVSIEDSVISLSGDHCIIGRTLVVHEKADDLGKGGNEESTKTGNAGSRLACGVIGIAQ", "experiment": "Intact protein LC-MS of covalent drug candidates with purified SOD1^G93A", "type": "binding"}, "SOD1^G93A [2]": {"biological_target": "T1, SOD1^G93A", "type": "binding", "conditions": "transgenic ALS^G93A mouse brain homogenate"}, "SOD1^G93A [3]": {"biological_target": "T1, SOD1^G93A", "experiment": "In vivo target engagement", "outline": "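Hemizygous B6SJL-Tg(SOD1*G93A)1Gur/J mice (15–30 weeks, either sex) were dosed in PBS or water (<2% final DMSO): 10 mg/kg IV, 12.5 or 30 mg/kg SC, or 20 mg/kg SC with collection at 1 h. Blood and brain underwent chloroform–ethanol extraction, then intact-protein C4 LC-MS for %TE against a 37% METE. Doses were re-estimated as old dose × (METE/%TE). Duplicate.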"}, "[4]": {"biological_target": "human serum albumin (HSA) (Homo sapiens, UniProt P02768)", "sequence (P02768 25-609)": "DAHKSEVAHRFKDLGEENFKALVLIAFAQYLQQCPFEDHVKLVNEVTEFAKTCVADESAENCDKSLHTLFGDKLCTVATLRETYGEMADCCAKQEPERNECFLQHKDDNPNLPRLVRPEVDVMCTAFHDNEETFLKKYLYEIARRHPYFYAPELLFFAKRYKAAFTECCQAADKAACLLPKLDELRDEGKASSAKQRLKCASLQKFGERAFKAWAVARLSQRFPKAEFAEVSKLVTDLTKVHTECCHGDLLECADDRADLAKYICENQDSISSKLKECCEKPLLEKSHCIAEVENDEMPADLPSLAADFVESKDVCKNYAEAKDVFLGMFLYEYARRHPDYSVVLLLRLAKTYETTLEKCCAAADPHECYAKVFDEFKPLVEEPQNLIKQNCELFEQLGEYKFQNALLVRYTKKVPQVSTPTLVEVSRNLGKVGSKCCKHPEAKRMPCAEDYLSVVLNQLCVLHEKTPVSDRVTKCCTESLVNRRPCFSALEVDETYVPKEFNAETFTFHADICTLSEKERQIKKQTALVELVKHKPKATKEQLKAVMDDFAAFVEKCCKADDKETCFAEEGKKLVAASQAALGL", "type": "in vitro ADME", "conditions": "intact protein LC-MS"}, "[5]": {"experiment": "Solubility limit in IV dose formulation", "type": "physicochemical"}, "albumin": {"test_system": "albumin", "conditions": "cited from earlier work"}, "SOD1^G93A mouse model": {"test_system": "SOD1^G93A mouse model", "conditions": "cited from earlier work"}},
  "note": "“Also recorded” adds a separate entry of the source.",
  "data": [
    {"smiles": "[O-][S+]1CCCCS1", "note": "(stereo not shown) [S-XL6, 1,2-dithiane-1-oxide]", "values": [
      {"measurement": "proposed MoA confirmed by intact drug-protein mass (D1)", "setting": "SOD1^G93A [1]", "result": "confirms the proposed MoA"},
      {"measurement": "in vitro target engagement in target tissue homogenate (predicted mass shift)", "setting": "SOD1^G93A [2]", "result": "show the predicted mass shifts"},
      {"measurement": "in vivo target engagement, detection of drug-protein complex", "setting": "SOD1^G93A [3]; brain, 1-hr post-dose via SC", "result": "successful detection of cross-linked dimer"},
      {"measurement": "covalent binding to HSA", "setting": "[4]", "result": "negligible binding; also recorded: no detectable HSA binding"}
    ]},
    {"smiles": "CN(C)C/C=C/C(=O)Nc1cc2c(Nc3ccc(F)c(Cl)c3)ncnc2cc1O[C@H]1CCOC1", "note": "[afatinib]", "values": [
      {"measurement": "covalent binding to HSA", "setting": "[4]", "result": "minimal binding; also recorded: limited, but detectable covalent binding"}
    ]},
    {"smiles": "N.N.[Cl][Pt][Cl]", "note": "[cisplatin]", "values": [
      {"measurement": "proposed MoA confirmed by intact drug-protein mass (D1)", "setting": "SOD1^G93A [1]", "result": "shows the predicted molecular mass"}
    ]},
    {"smiles": "CCN(CC)C(=S)SSC(=S)N(CC)CC", "note": "[disulfiram]", "values": [
      {"measurement": "proposed MoA confirmed by intact drug-protein mass (D1)", "setting": "SOD1^G93A [1]", "result": "shows the predicted molecular mass"},
      {"measurement": "METE reached in vivo (D5)", "setting": "SOD1^G93A [3]; at a 20 mg/kg dose imposed by solubility limit", "result": "could not be reached"},
      {"measurement": "covalent binding to HSA", "setting": "[4]", "result": "showed drug-related mass shifts with HSA"},
      {"measurement": "solubility", "setting": "[5]", "result": 4000, "unit": "µg/mL"},
      {"measurement": "plasma protein binding via albumin", "setting": "albumin", "result": "high plasma protein binding"}
    ]},
    {"smiles": "O=c1c2ccccc2[se]n1-c1ccccc1", "note": "[ebselen]", "values": [
      {"measurement": "proposed MoA confirmed by intact drug-protein mass (D1)", "setting": "SOD1^G93A [1]", "result": "confirms its proposed MoA"},
      {"measurement": "in vitro target engagement in target tissue homogenate (predicted mass shift)", "setting": "SOD1^G93A [2]", "result": "show the predicted mass shifts"},
      {"measurement": "METE reached in vivo (D5)", "setting": "SOD1^G93A [3]; at ~22% of LD50 (20 mg/kg SC, 1 h)", "result": "could not be reached"},
      {"measurement": "effect on SOD1 in vivo (modification of SOD1^G93A)", "setting": "SOD1^G93A [3]; brain and blood of dosed SOD1^G93A mouse", "result": "promoting cysteinylation (in brain) and glutathionylation (in blood)"},
      {"measurement": "covalent binding to HSA", "setting": "[4]", "result": "showed drug-related mass shifts with HSA"},
      {"measurement": "survival", "setting": "SOD1^G93A mouse model", "result": "improves survival"}
    ]},
    {"smiles": "C=CC(=O)N1CCC[C@@H](n2nc(-c3ccc(Oc4ccccc4)cc3)c3c(N)ncnc32)C1", "note": "[ibrutinib]", "values": [
      {"measurement": "covalent binding to HSA", "setting": "[4]", "result": "minimal binding; also recorded: limited, but detectable covalent binding"}
    ]},
    {"smiles": "C=CC(=O)N1CCN(c2nc(=O)n(-c3c(C)ccnc3C(C)C)c3nc(-c4c(O)cccc4F)c(F)cc23)[C@@H](C)C1", "note": "[sotorasib]", "values": [
      {"measurement": "covalent binding to HSA", "setting": "[4]", "result": "negligible binding"}
    ]}
  ]
}
